Screening data: PubChem, PCMD
Yeast growth tox = Inhibits yeast growth, turbidity readout; S. cerevisiae wild-type growth, A595 turbidity, 16 h; growth inhibition, % at 25 µM (by protocol); 0.3% of 30,000 active;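 active = mutant and wild-type yeast strains alike exhibit over 30% growth inhibition; inconclusive = a strain exceeds 50% while the second remains under 30%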
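Incubation: 16 h growth with compound, 30 °C; Material: S. cerevisiae wild-type or eIF2Bepsilon-R284H mutant strain; Signal: turbidity measured as absorbance at 595 nm; Medium: YPD yeast growth medium; Measure: growth inhibition (%) versus cell controls and blanks; Doses: 25 µM single dose.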
Yeast eIF2B = eIF2B (yeast) activity modulation | S. cerevisiae eIF2B-epsilon R284H, GCN4-lacZ luminescence | inhibition, % at 25 µM (by protocol) | 0.91% of 27,000 active;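 active = mutant luminescence inhibited past about 50% while wild type luminescence and mutant growth stay under set limits, limit read from the data; inconclusive = mutant versus wild type luminescence inhibition gap past a set limit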
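material = yeast eIF2B-epsilon R284H mutant carrying GCN4–beta-galactosidase fusion | schedule = 16 h growth with compound at 30 °C, 90 min Beta-Glo step | measured by = luminescence and A595 | compound dosing = one concentration, 25 µM, 0.25% DMSO | read-out basis = % inhibition of reporter signal and growth versus controls | buffer or medium = YPD medium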
Each line names hits and unclear results; the compound was inactive in the other large screens. This is a sample that favours compounds with a hit; in the whole collection about 1% have one here.

CC(C)CCN(C)C1CCN(S(=O)(=O)c2cccc(C(F)(F)F)c2)CC1	none
CCOC(=O)Cn1c2ccc(OC)cc2c2nc3ccccc3nc21	none
COC(=O)c1ccc(NS(=O)(=O)N(C)C)cc1	Yeast eIF2B 60
COc1cc2c(cc1OC)C(C(=O)NCC1COc3ccccc3O1)C(c1cccnc1)N(C)C2=O (stereo not given)	none
CCCC1COC(Cn2cncn2)(c2ccc(C)cc2)O1 (stereo not given)	Yeast growth tox 93
Cc1cc(N2CCC(C)CC2)n2nc(C)c(-c3ccccc3)c2n1	none
c1ccc(SCCc2ccncc2)cc1	none (no result: Yeast eIF2B)
O=C(c1ccc2c(c1)OCO2)N1CCN(c2ccc(F)cc2)CC1	none
COC(=O)c1nn(-c2ccc3c(c2)CCN3C(C)=O)cc1O	Yeast eIF2B 77
COc1ccc(C2C(C#N)=C(/N=C/N3CCN(C)CC3)OC3=C2C(=O)CC(C)(C)C3)cc1OC (stereo not given)	none
Cc1ccn(C(=O)c2ccc(NC(=O)C3CCCCC3)cc2)n1	none (no result: Yeast eIF2B)
O=C1CCC([N+](=O)[O-])C(c2ccc(Cl)cc2)N1 (stereo not given)	none
CC(=O)Cc1nsc(NC(=O)c2ccc(COc3ccccc3)o2)n1	none
O=C(NC1CCCCC1)c1ccc(S(=O)(=O)N2CCCC2)cc1	Yeast growth tox 35
CCOC(=O)NC(Nc1cc(C)ccn1)(C(F)(F)F)C(F)(F)F	none
NC1=NC(c2cn(-c3ccccc3)nc2-c2cccs2)n2c(nc3ccccc32)N1 (stereo not given)	none
CN(C)CCN1C(=O)C(O)=C(C(=O)c2ccco2)C1c1ccccc1F (stereo not given)	Yeast eIF2B 62.9
O=c1[nH]c(NC2CCCCC2)nnc1Cc1ccccc1	none
Cn1cnnc1SCC(=O)Nc1ccc2nc(SCc3ccccc3Cl)sc2c1	none (no result: Yeast growth tox)
CCOC(=O)C1=C(CSc2nc3c(cc2C#N)CN(C)CC3)OC(N)=C(C#N)C1c1ccccc1 (stereo not given)	none
COc1cccc(C2NC(CC(C)C)(C(=O)O)C3C(=O)N(Cc4ccccc4)C(=O)C23)c1O (stereo not given)	Yeast eIF2B 52
Cc1ccc(C(=O)c2cc3ccccc3o2)cc1	none
Cc1cc(C)cc(NS(=O)(=O)c2ccc3[nH]c(=O)[nH]c3c2)c1	Yeast eIF2B 52
CCOC(=O)C1(CCSC)NC(c2ccco2)C2C(=O)N(C)C(=O)C21 (stereo not given)	Yeast eIF2B 72.4
Cc1cc2n(n1)SC(Nc1ccccc1)N2 (stereo not given)	Yeast eIF2B 55 (no result: Yeast growth tox)
O=C(CSc1nc(-c2ccccc2)cc(C(F)(F)F)n1)N1CCOCC1	none
Cc1cc2c(cc1C)CSC(c1ccccc1O)SC2	Yeast growth tox 80.7 (no result: Yeast eIF2B)
Cc1cc2c(cc1C)CSC(c1ccc3ccccc3c1O)SC2	none (no result: Yeast eIF2B)
Cc1cc(C(=O)OCC(=O)NCCc2ccccc2)c(C)o1	none
O=C(c1ccc(Br)o1)N1CCCc2ccccc21	Yeast eIF2B 53
CN1C(=O)c2ccccc2C(C(=O)O)C1c1cn(C)c2ccccc12 (stereo not given)	none
COCCCNC(=O)CSC1=Nc2ccccc2C2=NC(CC(=O)NCc3ccccc3)C(=O)N12 (stereo not given)	none
Cc1ccc(-c2cc(-c3ccccc3Cl)[nH]n2)c(O)c1	Yeast growth tox 64
O=C(c1ccc(C(=O)N2CCCc3ccccc32)nc1)N1CCCc2ccccc21	none
CCOC(=O)N1CCN(C(=O)CCc2ccc(S(=O)(=O)NCCc3ccccc3)cc2)CC1	none
CCOC(=O)COc1ccc(S(=O)(=O)N2CCN(C(=O)OCC)CC2)cc1	none
CCOC(=O)/C=c1\sc2n(c1=O)CCN=2	none
NC(=O)CSC1=Nc2ccccc2C2=NC(CC(=O)NCc3cccs3)C(=O)N12 (stereo not given)	Yeast eIF2B 52.0
CN1C(=O)NC(c2ccccc2)C2=C1CN(c1cccc(C(F)(F)F)c1)C2=O (stereo not given)	Yeast eIF2B 52
Cc1ccc(-c2nnn(CCC(=O)Nc3ccc4c(c3)OCO4)n2)cc1	none
Nc1nc2ccc(-c3nc4ccccc4o3)cc2s1	none
COc1ccc2c(c1)CCc1c(C(=O)N3CC4(C)CC3CC(C)(C)C4)noc1-2 (stereo not given)	Yeast eIF2B 71
O=C(O)CCC(=O)N1CCN(c2cccc(Cl)c2)CC1	none
CCc1nc(N2CCOCC2)c(C#N)c2c1CCCC2	none
Cc1nc2sc(C(c3ccc(Cl)cc3)N3CC(C)OC(C)C3)c(O)n2n1 (stereo not given)	none
Cc1ccc(NC2CC(=O)N(Cc3ccccc3)C2=O)cc1 (stereo not given)	none (no result: Yeast eIF2B)
COc1ccccc1NC(=S)NNC(=O)c1ccccc1	Yeast eIF2B 58
CCOc1ccc(S(=O)(=O)n2nnc3ccccc32)cc1C(C)C	none
COc1cccc(NC(=O)CN(c2ccc(C)cc2)S(=O)(=O)c2c(C)nn(C)c2C)c1	Yeast eIF2B 53
CC(C)N(Cc1nc(-c2ccc(Cl)cc2)no1)C(=O)CN(C)S(=O)(=O)c1ccc(Cl)cc1	none (no result: Yeast eIF2B)
COc1cc2c(cc1NC(=S)Nc1cccc(C(F)(F)F)c1)oc1ccccc12	none
c1ccc2oc(CCc3nc4ccccc4o3)nc2c1	none
